Bioassay records (PubChem BioAssay)
An excerpt weighted towards active compounds, which were near 5.3% of everything screened.
Mdm2-MdmX inh = inhibitors of human Mdm2-MdmX association, primary screen, cell-based, luminescence, split luciferase, SaOS-2, uHTS; inhibition, % at 8 µM; actives 3% (n = 330,000); SaOS-2 split-luciferase Mdm2/MdmX complementation; AID 485346, 2010; Protein Mdm4 (Homo sapiens) + E3 ubiquitin-protein ligase Mdm2 (Homo sapiens), …;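 active means inhibition of at least 50% at 8 µM in the primary screen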
Target sequence (O15151 whole entry, looked up): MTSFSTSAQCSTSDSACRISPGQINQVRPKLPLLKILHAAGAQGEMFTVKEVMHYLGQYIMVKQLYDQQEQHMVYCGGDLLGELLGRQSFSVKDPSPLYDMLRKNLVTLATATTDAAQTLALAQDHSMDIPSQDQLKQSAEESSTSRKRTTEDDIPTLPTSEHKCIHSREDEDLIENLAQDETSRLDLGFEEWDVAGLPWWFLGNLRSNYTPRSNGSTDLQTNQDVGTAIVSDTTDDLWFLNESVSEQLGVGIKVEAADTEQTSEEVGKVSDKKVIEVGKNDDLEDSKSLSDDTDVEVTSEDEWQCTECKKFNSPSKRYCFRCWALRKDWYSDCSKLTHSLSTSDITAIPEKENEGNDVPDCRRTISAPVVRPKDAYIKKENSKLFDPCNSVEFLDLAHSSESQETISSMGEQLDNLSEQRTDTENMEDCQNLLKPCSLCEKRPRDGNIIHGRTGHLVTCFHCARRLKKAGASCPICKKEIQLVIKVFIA
Target sequence (Q00987 whole entry, looked up): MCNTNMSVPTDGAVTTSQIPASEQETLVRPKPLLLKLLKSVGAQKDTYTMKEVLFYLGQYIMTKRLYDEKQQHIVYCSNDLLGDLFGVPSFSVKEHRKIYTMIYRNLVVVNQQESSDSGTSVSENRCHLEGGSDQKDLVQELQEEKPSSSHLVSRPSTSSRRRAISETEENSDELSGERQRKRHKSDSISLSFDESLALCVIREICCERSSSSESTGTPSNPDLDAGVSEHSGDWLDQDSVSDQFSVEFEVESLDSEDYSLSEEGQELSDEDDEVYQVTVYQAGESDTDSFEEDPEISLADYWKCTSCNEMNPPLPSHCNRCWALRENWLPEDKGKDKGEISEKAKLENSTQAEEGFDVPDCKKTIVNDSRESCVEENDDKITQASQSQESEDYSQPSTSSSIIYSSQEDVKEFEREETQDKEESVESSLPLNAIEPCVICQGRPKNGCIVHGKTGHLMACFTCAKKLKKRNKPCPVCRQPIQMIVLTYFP
Calb FLC = C. albicans growth inhibition with fluconazole, primary screen, CaCi-2 strain, Alamar Blue fluorescence. growth inhibition, % (test concentration not listed). actives 0.57% (n = 300,000). C. albicans CaCi-2 (fluconazole-resistant clinical isolate) + fluconazole, 48 h;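 active means growth inhibition above about 58% in most replicates, limit read from the data, passing the limit was not always enough; inconclusive means exactly half the replicates above a set limit; inactive means most replicates below a set limit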;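 further: all wells also contain fluconazole at 8 µg/ml as a sub-toxic cotreatment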
CSC inhib = cancer stem cell viability inhibitors, primary screen, luminescence | cancer stem cell-like cells viability | inhibition, % at 7.5 µM | actives 1.1% (n = 300,000); in the data active means inhibition above about 75%; inconclusive means no clear call, values can overlap the other calls; tested in HMLE shEcad cells
NALP3 yeast inh = NALP3 inflammasome inhibitors in reconstituted yeast, primary screen, luminescence, uHTS; Yeast reconstituted NLRP3/ASC/caspase-1, beta-gal luminescence, 24 h; inhibition, % at 10 µM; actives 0.39% (n = 330,000); AID 2825, 2010;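 active means inhibition of 50% or more; inactive means inhibition below 50%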
T cruzi inh = inhibitors of intracellular T. cruzi growth, primary screen, luminescence, NIH3T3 host cells. T. cruzi beta-gal in NIH3T3, 90 h. inhibition, % (test concentration not listed). actives 1.4% (n = 300,000). AID 1885, 2009;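 active means mean inhibition across valid replicates above about 55%, limit read from the data; inconclusive means mean below that limit but half or more replicates reach it; inactive means mean below it, under half of replicates reach it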;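 further: signal also drops with host cell toxicity which is not excluded here; higher percent means less beta-gal luminescence so fewer parasites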
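Assay system: NIH/3T3 host cells with β-galactosidase reporter T. cruzi; input: 5,000 host fibroblasts per well; compound: single 50 nL compound addition per well in DMSO; timing: ≥90 h infection period, 3 h prior cell attachment; measured by: GalScreen β-gal luminescence, detergent lysis, 60 min; evaluation: percent inhibition of parasite-derived β-gal signal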
Beta apoptosis = inhibitors of cytokine-induced beta cell apoptosis, primary screen, luminescence; protection from apoptosis, % (no concentration beside the values); actives 0.8% (n = 300,000); INS-1E cytokine-induced death, ATP luminescence, 48 h; percent of positive-control rescue, neutral wells zero;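 active means Every replicate reaches about 75%, or at least half do and their mean reaches it too, limit read from the data; inconclusive means At least half of replicates reach the limit but their mean does not; inactive means Under half of replicates reach the limit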;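 further: higher means more ATP so stronger rescue from cytokine killing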
Mdm2-MdmX conf = Mdm2-MdmX complex disruptors, retested hits, confirmation, luminescence, single concentration; shares compounds with Mdm2-MdmX inh; Mdm2-MdmX binding, luminescent assay; actives 55% (n = 10,000); inhibition, % at 8 µM; in the data active means inhibition above about 40%
FLuc counter = full-length luciferase signal inhibition, confirmation, counter-screen for Mdm2/MdmX interaction inhibitor project, cell-based, single concentration, SaOS-2; shares compounds with Mdm2-MdmX inh; actives 77% (n = 6,200); SaOS-2 full-length luciferase counterscreen, luminescence; inhibition, % at 8 µM;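 active means mean inhibition at 8 µM reaching about 37%, which flags the compound as non-specific, limit read from the data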;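 further: p53-null SaOS-2 cells with luciferase driven by a doxycycline-inducible promoter; compound on cells about two nights before reading with doxycycline added after day one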
Hits are given with their value; n = inactive; u = inconclusive; x = no result given.

SMILES | Mdm2-MdmX inh | Calb FLC | CSC inhib | NALP3 yeast inh | T cruzi inh | Beta apoptosis | Mdm2-MdmX conf | FLuc counter
CC[C@]12c3[nH]c4ccc(Cl)cc4c3CCN1C(=O)[C@@H](CC(=O)NC/C=C(\C)CCC=C(C)C)C[C@@H]2C(=O)N1CCN(C(=O)C2CC2)CC1 | 70 | x | x | x | x | x | n | 71
O=S(=O)(Nc1cccnc1Cl)c1ccc2c(c1)OCCO2 | n | n | n | n | n | n | x | x
Cc1cc(-n2c(C)cc(C(=O)CCl)c2C)no1 | 79.2 | n | n | n | 79.2 | n | 67.4 | 86.8
Clc1ccc2oc(-c3ccccn3)nc2c1 | n | n | x | n | n | n | x | x
NC(=O)c1ccsc1NC(=O)c1ccc([N+](=O)[O-])o1 | 56.6 | x | n | n | x | n | n | x
COc1ccc(-c2nc(NC(=O)C3CCN(c4nc5ccccc5o4)CC3)sc2C)cc1 | 51.3 | n | n | n | n | n | n | x
Cc1ccc(S(=O)(=O)NCCN2CCOCC2)s1 | n | n | n | n | n | n | x | x
CCOc1ccc2nc(Nc3nc(CSc4nnnn4-c4ccccc4)cc(=O)[nH]3)nc(C)c2c1 | 75.1 | n | n | n | n | n | n | x
O=c1/c(=C\c2ccc(O)cc2)sc2nc(-c3ccccc3)c(-c3ccccc3)n12 | n | n | n | n | n | n | x | x
CCn1ncc(CN2CCC(C(=O)Nc3cccc(-c4cccc(F)c4)c3)CC2)c1C | n | n | x | n | n | x | x | x
COc1ccc(S(=O)(=O)N2CCC(C(=O)NC3CC3)CC2)cc1 | n | n | x | n | n | n | x | x
O=C(CNC(=O)c1ccco1)NCc1nc2ccccc2[nH]1 | n | n | n | n | n | x | x | x
CCOC(=O)c1sc(NC(=O)c2cccc(S(=O)(=O)N3CCc4ccccc43)c2)c(C#N)c1C | 89 | n | n | n | n | n | n | x
CC(C)(C)c1ccc(OCC(=O)N/N=C/c2cc(Br)ccc2OC(=O)c2ccco2)cc1 | 82 | n | 101 | n | n | n | 79 | n
COc1cc(Cl)c(NC2=CC(=O)C(=O)c3ccccc32)c(OC)c1 | 53.0 | x | 109.9 | n | x | 104.9 | 58.9 | 49.6
COc1ccc(Cl)cc1NC(=O)c1nnn(CC(=O)Nc2ccc(OC)c(OC)c2)c1N | 69 | n | n | n | n | n | n | n
COc1ccc(OC)c(-c2nnc3n2N=C(c2ccc(OC(F)F)c(OCC4CC4)c2)CS3)c1 | 57 | x | 76 | n | x | n | 55 | 46
COC(=O)c1ccc(Cn2cnc3c(cnn3-c3ccc(F)cc3)c2=O)o1 | n | n | n | n | n | n | x | x
CN(Cc1ccco1)c1ncnc2ccc(-c3ccc4c(ccn4C)c3)cc12 | 50.6 | x | 83.5 | n | x | n | 53.1 | 65.8
CN(C)S(=O)(=O)c1ccc(NC(=O)Cc2ccc(S(=O)(=O)N3CCOCC3)s2)cc1 | n | n | n | n | n | n | x | x
O=S(=O)(/C=C/c1cccc(Br)c1)N1CCOCC1 | n | n | n | n | n | n | x | x
COc1ccc(C)cc1CN(C)c1ccc(S(=O)(=O)N2CCN(C)CC2)cn1 | n | x | x | n | x | x | x | x
Cc1ccc(S(=O)(=O)Nc2ccc(C(N)=O)cc2)cc1[N+](=O)[O-] | n | n | x | n | n | n | x | x
COc1ccc(-c2noc(C(=O)NCc3ccccc3Cl)n2)cc1OC | n | x | n | n | n | n | x | x
Cc1ccc(NC(=O)Nc2nnc(Cc3ccc(F)cc3)s2)cc1 | 55 | n | n | n | n | n | n | x
SMILES | Mdm2-MdmX inh | Calb FLC | CSC inhib | NALP3 yeast inh | T cruzi inh | Beta apoptosis | Mdm2-MdmX conf | FLuc counter
CCCCn1c(Oc2ccc(C(=O)OC)cc2)nc2c1c(=O)n(C)c(=O)n2C | n | n | n | n | n | n | x | x
COC(=O)[C@@H](Cc1c[nH]c2ccccc12)NC(=O)c1ccc2c(c1)OCO2 | n | n | n | n | n | n | x | x
CCN(CC(=O)N1CCN(C)CC1)S(=O)(=O)c1ccc(Cl)cc1 | n | n | n | n | n | n | x | x
Cc1cnc(NC(=O)CN2CCN(c3ccccn3)CC2)s1 | 67 | n | n | n | n | 79 | 63 | 64
CCC(=O)Nc1cccc(-n2nnnc2SCC(=O)N2CCCCC2)c1 | n | n | n | n | n | n | x | x
Cc1cc(N/N=C/c2c(O)ccc3ccccc23)nc(-c2ccccc2O)n1 | 61.0 | 81.9 | n | n | n | 88.7 | 53.2 | 39.3
CC1CCN(Cc2c(C(=O)N/N=C/c3cc(Br)ccc3O)nnn2-c2nonc2N)CC1 | 85 | 82 | x | n | 59 | 90 | 83 | 56
COC(=O)Cn1c(=NC(=O)c2sc3ccccc3c2Cl)sc2cc(S(N)(=O)=O)ccc21 | 64 | n | n | n | n | n | n | 52
CCCn1c(SCc2ccccc2)nc2c1c(=O)[nH]c(=O)n2C | n | n | n | n | n | x | x | x
CCN(CC)Cc1c(O)ccc2c([N+](=O)[O-])c(C)n(-c3ccc(OC)cc3)c12 | 71 | n | n | n | n | n | 82 | 51
CCc1ccc(CCC(=O)Nc2sc3c(c2C#N)CCCC3)o1 | 50.0 | n | n | n | n | n | 67.5 | 83.1
COc1cc(/C=C/C(=O)OC[C@H]2O[C@H](OC3(CO)OC(CO)C(O)C3O)[C@H](O)[C@@H](O)[C@@H]2O)ccc1O (some centres undefined) | n | x | x | n | x | n | x | x
CC1CCC(NC(=O)C2CCC(CNS(=O)(=O)c3cccc4nsnc34)CC2)CC1 (centres undefined) | 56 | n | n | n | n | n | n | x
O=C(COC(=O)Cc1ccccc1F)NCc1ccc(Cl)cc1 | n | x | n | n | x | n | x | x
COc1ccc(/C=N/n2cnc3c([nH]c4ccccc43)c2=O)cc1CO | n | n | n | n | n | n | x | x
CCn1c(-c2cc(-c3ccc(C)cc3)nc3ccccc23)n[nH]c1=S | n | n | n | n | n | n | x | x
CC(C)(C)c1ccc(-n2nc(C(N)=O)c(O)cc2=O)cc1 | n | n | n | n | n | x | x | x
COc1cccc(-c2nc(OC(C)C)c3ccccc3n2)c1 | n | n | n | n | n | n | x | x
